Data reported in PubChem BioAssay AID602225 (Southern Research Specialized Biocontainment Screening …, 2012).
Records with an inconclusive call do not appear. Active and inactive are the calls of the source.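 Rule for the calls: active = viability below 80% at one or more tested concentrations, meaning the compound is toxic to the cells; inconclusive = replicate runs disagree on whether viability fell below 80%; inactive = viability of 80% or more at every dose.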

Tested on: not listed separately
Assay: viability of Vero E6 cells under compound – set 2, cytotoxicity control for PfM18AAP inhibitor project, dose response (AID 602225)
Details: Vero E6 viability, CellTiter-Glo luminescence, 72 h; at 50 µM (top of the series)
How it was run: (§1)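 Assay system: Vero E6 cells; quantity: 3000 cells/well; medium: E-MEM supplemented with 10% fetal bovine serum; compound: 10-point dose series in 2-fold dilution steps; incubation: 72 h compound exposure at 37 °C, 5% CO2; measured by: CellTiter-Glo luminescence; evaluation: % viability and fitted CC50; benchmarks: DMSO vehicle-treated cell wells as reference controls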
With `CN1CCN(CCCc2ccc(O)c(O)c2)CC1` the viability was 93.4% (inactive).
For `CN1CCN(CCc2ccc(O)c(O)c2)CC1`, the viability was 103% (inactive).
For `COc1ccc(CCCN2CCN(C)CC2)cc1OC`, the viability was 100% (inactive).
In the case of `Oc1ccc(-c2csc(Nc3ncccn3)n2)cc1O`, the viability is reported as 90.7% (inactive).
With `Oc1ccc(CCNc2ccnc3ccccc23)cc1O` the viability was 100% (inactive).
For `CN1CCN(c2nc(-c3ccc(O)c(O)c3)cs2)CC1`, the viability was 102% (inactive).

Tested on: Vero E6 viability, CellTiter-Glo luminescence, 72 h
Assay: as above
Details: not given
How it was run: as §1
With `COc1ccc(CCN(C)c2c3ccccc3nc3ccccc23)cc1OC` the CC50 was 27.8 µM.
For `COc1ccc(CCNC(c2ccccc2)c2ccccc2)cc1OC`, the CC50 was 32.6 µM.
In the case of `CCc1ccc(NC(=O)Cc2nc(-c3ccc(O)c(O)c3)cs2)cc1`, the CC50 is reported as 28.7 µM.
Molecule `COc1ccc(CCNc2c3ccccc3nc3ccccc23)cc1OC` has a CC50 of 13.9 µM.
Work on `Oc1ccc(CCNc2c3ccccc3nc3ccccc23)cc1O` yielded a CC50 of 30.9 µM.
